# Screening data from PubChem BioAssay.
# IDH1 mut inh: inhibitors of human IDH1 R132H | O75874 | IDH1 R132H reductase, diaphorase/resazurin fluorescence, 60 min | 70,000 compounds, 0.18% hits | inhibition, % at 10 µM; in the data active means inhibition above about 34%;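 further: 0% = DMSO and 100% = no enzyme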
# Target sequence (O75874 whole entry R132H): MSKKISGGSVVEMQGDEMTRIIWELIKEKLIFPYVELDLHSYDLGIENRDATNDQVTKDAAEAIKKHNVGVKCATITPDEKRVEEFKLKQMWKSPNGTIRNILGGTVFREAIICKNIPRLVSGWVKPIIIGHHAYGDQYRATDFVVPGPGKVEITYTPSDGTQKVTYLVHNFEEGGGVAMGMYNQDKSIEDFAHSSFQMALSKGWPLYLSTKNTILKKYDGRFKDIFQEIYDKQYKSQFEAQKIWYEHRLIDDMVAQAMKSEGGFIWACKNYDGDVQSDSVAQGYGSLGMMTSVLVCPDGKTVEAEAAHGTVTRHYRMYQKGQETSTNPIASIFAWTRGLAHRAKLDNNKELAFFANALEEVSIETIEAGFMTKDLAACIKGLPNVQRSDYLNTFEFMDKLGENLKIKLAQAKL
# KDM4C inh: KDM4C (human) demethylase inhibition. inhibition, % at 12.5 µM. GST-KDM4C 2-372, H3K9me3 peptide, LANCE TR-FRET. Q9H3R0. 96,000 compounds, 0.15% hits;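 active means mean replicate inhibition above about 25%, with at least 55% of replicates also reaching it, limit read from the data, passing the limit was not always enough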
#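 Material: GST-tagged GASC-1 (JMJD2C) catalytic fragment, aa 2-372 / Quantity: enzyme final amount 10 nM / Medium: HEPES buffer, pH 7.5, plus ascorbate / Doses: one test concentration per compound / Incubation: 30 min reaction, 60 min detection, RT / Measured by: LANCE TR-FRET / Read-out: inhibition from TR-FRET ratio decrease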
# Pf Dd2 growth: blocks growth of Plasmodium falciparum Dd2 parasites; 94,000 compounds, 2.3% hits; AID 1159554; P. falciparum Dd2 growth, SYBR Green, 72 h; hits give low values; activity change, % at 10 µM; in the data active means activity change below about -80%
# * hit, by the source's call; ? = inconclusive; · = no result shown. Shown is part of a subset that was picked to be rich in hits.
SMILES,IDH1 mut inh,KDM4C inh,Pf Dd2 growth
C[C@H](CO)N1C[C@H](C)[C@@H](CN(C)C(=O)Nc2ccc3c(c2)OCO3)OCCCC[C@H](C)Oc2ccc(NC(=O)Nc3ccc(C(F)(F)F)cc3)cc2C1=O,-0.7,-0.8,-57.0
O=C(C[C@@H]1C[C@@H]2c3cc(NC(=O)C4CCC4)ccc3O[C@@H]2[C@H](CO)O1)NCc1ccc(Cl)cc1,0.2,-0.9,-17.2
COc1ccc2c3c(n(C)c2c1)[C@H](CO)N(C(=O)C1CCCC1)CC31CCN(C(=O)Nc2cccc(F)c2)CC1,·,0.1,-56.0
C[C@@H]1CN([C@H](C)CO)C(=O)c2cc(NC(=O)c3ccccc3)ccc2O[C@@H](C)CCCCO[C@@H]1CN(C)C(=O)Nc1cccc2ccccc12,-0.6,-1.6,-88.5*
CN(C)C(=O)C[C@H]1C=C[C@@H](NC(=O)C2CCC2)[C@H](CO)O1,0.5,-0.5,-6.6
COc1ccc(-c2ccc([C@@H]3[C@@H](CO)N4C(=O)CN(C(=O)C5CCCC5)C[C@@H]34)cc2)cc1,·,0.2,-85.6*
C[C@H]1CN([C@@H](C)CO)C(=O)c2c(c3ccccc3n2C)-c2ccccc2CO[C@H]1CN(C)C(=O)Nc1ccccc1,·,-2.9,-37.5
Cc1ccc(S(=O)(=O)Nc2ccc3c(c2)C(=O)N([C@H](C)CO)C[C@@H](C)[C@@H](CN(C)Cc2ccccc2)OCCCC[C@@H](C)O3)cc1,·,0.3,-82.8*
O=C(C1CCCC1)N1CCCCN2[C@H](CO)[C@@H](c3ccc(-c4cccc(F)c4)cc3)[C@H]2C1,·,·,3.4
COc1ccc(S(=O)(=O)Nc2ccc3c(c2)CC(=O)N([C@H](C)CO)C[C@H](C)[C@H](CN(C)Cc2ccc(C(=O)Nc4ccccc4N)cc2)O3)cc1,·,0.1,-81.2*
C[C@@H]1CN([C@@H](C)CO)C(=O)c2cc(NC(=O)Nc3cccc4ccccc34)ccc2O[C@@H](C)CCCCO[C@H]1CN(C)C(=O)Nc1cccc2ccccc12,·,-3.1,-8.7
COc1ccc(S(=O)(=O)N[C@@H]2CC[C@@H](CCNC(=O)CN3CCOCC3)O[C@H]2CO)cc1,0.1,1.6,6.1
CCCN1[C@H](C(=O)NCC2CC2)[C@@H](CO)[C@@H]2Cn3c(ccc(-c4ccccc4)c3=O)[C@@H]21,·,6.3,-4.4
C[C@@H]1CCCCO[C@@H](CN(C)C(=O)Nc2ccccc2)[C@@H](C)CN([C@@H](C)CO)C(=O)c2cc(NC(=O)Nc3ccc(C(F)(F)F)cc3)ccc2O1,·,0.6,?
C[C@H](CO)N1C[C@H](C)[C@@H](CN(C)Cc2ccc(Oc3ccccc3)cc2)Oc2c(NC(=O)CCCCCC(=O)Nc3ccccc3N)cccc2C1=O,0.2,-0.1,-90.2*
CCC(=O)N1CCN(c2ccc(Cl)cc2NC(=O)COc2cc(C)c(Cl)c(C)c2)CC1,-0.2,·,·
Cc1ccc(S(=O)(=O)Nc2ccc3c(c2)C(=O)N([C@@H](C)CO)C[C@H](C)[C@@H](CN(C)C(=O)Nc2ccc4c(c2)OCO4)OCCCC[C@@H](C)O3)cc1,·,0.7,-84.7*
COc1cc(CN2CC3(CCN(C(=O)c4cccnc4)CC3)c3c([nH]c4cc(OC)ccc34)[C@@H]2CO)cc(OC)c1,·,-0.6,-89.4*
COCC(=O)N(C)C[C@H]1Oc2ncc(C#Cc3cccnc3)cc2C(=O)N([C@@H](C)CO)C[C@@H]1C,0.9,6.9,-47.1
C[C@@H]1CCCCO[C@H](CN(C)C(=O)Nc2ccc(C(F)(F)F)cc2)[C@@H](C)CN([C@H](C)CO)C(=O)c2cc(NC(=O)NC3CCCCC3)ccc2O1,·,1.8,-78.2
C[C@H]1CN([C@@H](C)CO)C(=O)c2cccc(NC(=O)CCCCCC(=O)Nc3ccccc3N)c2O[C@H]1CN(C)Cc1ccc(Oc2ccccc2)cc1,·,-0.6,-89.5*
CCOC(=O)c1c(NC(=O)CSc2cc(C)c3ccccc3n2)sc(C)c1C,-0.3,·,·
O=C(Nc1ccccc1F)N1CCCCN2[C@H](CO)[C@H](c3ccc(C#Cc4ccccc4)cc3)[C@@H]2C1,·,-1.6,-89.0*
CN1C(=O)c2cc(NC(=O)C3CCOCC3)ccc2OC[C@H]2O[C@H](CC(=O)NCC3CCCCC3)CC[C@H]21,·,0.4,·
O=C(N[C@@H]1CC[C@@H](CCNS(=O)(=O)c2ccc(F)cc2)O[C@H]1CO)c1cccnc1,-0.2,0.2,-10.7
C[C@H]1CN([C@@H](C)CO)C(=O)c2c(c3ccccc3n2C)-c2ccccc2CO[C@@H]1CN(C)Cc1ccc(Oc2ccccc2)cc1,·,-6.3,-87.5*
COc1ccc(NC(=O)Nc2ccc3c(c2)C(=O)N([C@@H](C)CO)C[C@H](C)[C@@H](CN(C)CC2CCCCC2)OCCCC[C@H](C)O3)cc1,·,-1.6,-86.5*
CN1c2ccc(C#Cc3cccnc3)cc2[C@@H]2[C@@H](CCN2C(=O)C2CCCC2)[C@@H]1CO,·,6.5,-73.5
